MEKK2wt PB1 HTS = raises or lowers MEK5 binding to wildtype human MEKK2 PB1 domain. Q9Y2U5. bead flow cytometry, Alexa488-MEK5 binding to MEKK2 WT; actives lie on both sides. binding response (% of control), % at 10 µM. 1.1% of 290,000 active. AID 1531; in the data active = binding response below about 67% or above about 130%
ABCG2 inh = inhibitors of human ABCG2 transporter, ABCB1 counter-screen; 0.1% of 190,000 active; inhibition, % at 6.6 µM; Q9UNQ0; IgMXP3 cells, JC-1 efflux, flow cytometry; AID 1325;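 active = inhibition above 80%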
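Read-out basis: Efflux inhibition in percent versus controls | Test system: ABCG2 IgMXP3 and barcoded ABCB1 CCRF-Adr cell mix | Quantity: 3 million cells/mL in well | Schedule: 10 min at 25 °C | Control set: Nicardipine as high control, DMSO as low control | Reagent: JC-1 as fluorescent efflux pump substrate | Signal: Flow cytometry of retained JC-1 fluorescence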
MEKK3 PB1 HTS = MEKK3-MEK5 PB1 interaction, increase or decrease; Q99759; bead-based flow cytometry, Alexa488-MEK5 binding to MEKK3; actives lie on both sides; 0 = blocked by unlabeled MEK5, 100 = vehicle; binding response (% of control), % at 10 µM; 1.4% of 290,000 active;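 active = binding response more than 3 SD above or below the average of its plate-row segment, actives on both sides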;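 also: Alexa488 bead fluorescence after subtracting the streptavidin-only scavenger bead signal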
Target sequence (Q99759 whole entry, looked up): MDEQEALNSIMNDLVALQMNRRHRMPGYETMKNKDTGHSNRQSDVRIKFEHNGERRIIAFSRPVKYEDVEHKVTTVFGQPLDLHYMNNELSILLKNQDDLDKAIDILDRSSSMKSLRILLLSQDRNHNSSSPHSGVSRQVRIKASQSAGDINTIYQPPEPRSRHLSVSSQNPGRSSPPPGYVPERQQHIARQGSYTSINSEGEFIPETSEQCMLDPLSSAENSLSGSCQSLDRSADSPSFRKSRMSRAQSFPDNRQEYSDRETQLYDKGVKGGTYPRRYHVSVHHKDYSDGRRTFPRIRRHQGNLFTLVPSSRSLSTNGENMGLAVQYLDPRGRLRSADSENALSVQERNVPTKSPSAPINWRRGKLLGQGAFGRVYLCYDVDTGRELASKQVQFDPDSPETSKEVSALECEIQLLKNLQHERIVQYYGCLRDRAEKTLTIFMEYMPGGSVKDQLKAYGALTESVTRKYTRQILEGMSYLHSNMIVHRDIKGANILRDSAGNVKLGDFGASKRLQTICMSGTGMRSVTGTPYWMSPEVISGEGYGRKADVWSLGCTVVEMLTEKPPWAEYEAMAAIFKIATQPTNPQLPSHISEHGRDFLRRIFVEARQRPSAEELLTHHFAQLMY
MEKK2 mut-MEK5 = signal of MEK5 binding to mutant human MEKK2 PB1 domain | AID 1530 | percent response, % at 10 µM | bead flow cytometry, Alexa488-MEK5 binding to MEKK2 mutant | 0.35% of 290,000 active; in the data active = percent response above about 24%, passing the limit was not always enough
ABCB1 block = inhibitors of human ABCB1 transporter, ABCG2 counter-screen. P08183. CCRF-Adr cells, JC-1 efflux, flow cytometry. inhibition, % at 6.6 µM. 0.067% of 190,000 active. AID 1326; in the data active = inhibition above about 40%;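 also: higher value means more JC-1 retained so stronger ABCB1 efflux block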
MEKK2wt confirm = raises or lowers MEK5 binding to wildtype human MEKK2, retest; shares compounds with MEKK3 PB1 HTS; bead flow cytometry, Alexa488-MEK5 binding to MEKK2 WT; actives lie on both sides; binding response (% of control), % at 10 µM; 2.4% of 5,900 active; AID 1892; in the data active = binding response below about 16% or above about 210%; inactive = in between
MEKK2mut-MEK5 = signal of MEK5 binding to mutant human MEKK2, retest | shares compounds with MEKK3 PB1 HTS | bead flow cytometry, Alexa488-MEK5 binding to MEKK2 mutant | percent response, % at 10 µM | 2% of 5,900 active; in the data active = percent response mostly above about 71%, no sharp cut-off; inactive = mostly below about 38%;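 also: higher means compound restores mutant binding toward wildtype level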
MEKK3 confirm = confirmation of inhibitors of MEK5 binding to human MEKK3. shares compounds with MEKK3 PB1 HTS. bead flow cytometry, Alexa488-MEK5 binding to MEKK3; hits give low values. binding response (% of control), % at 10 µM. 1.8% of 5,900 active. AID 1894;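 active = binding response below 72% of control, or above a set upper limit, though filed actives all read lower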;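 also: lower values mean stronger disruption of MEK5 binding to MEKK3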
Of the large screens only hits and unclear results are named; the others gave an inactive call (follow-up assays come after a bar, where shown); [ ] = remark or other dose. An excerpt weighted towards active compounds, which were near 2.3% of everything screened.

O=C1CCC([N+](=O)[O-])C(c2ccc(Br)cc2)N1 (configuration not stated)	MEKK3 PB1 HTS 133.0 | MEKK2wt confirm inactive | MEKK2mut-MEK5 inactive | MEKK3 confirm inactive
c1csc(C2Nc3ccccc3-c3nc4ccccc4n32)c1 (configuration not stated)	MEKK3 PB1 HTS 132 | MEKK2wt confirm inactive | MEKK2mut-MEK5 inactive | MEKK3 confirm inactive
CC1CN(c2cnn(C(C)C)c(=O)c2Cl)CC(C)O1 (configuration not stated)	none (no result: ABCG2 inh, ABCB1 block)
C=CCn1c(SCCN2CCCC2)nc2c([nH]c3ccccc32)c1=O	MEKK3 PB1 HTS 50[inhibitor] | MEKK2wt confirm inactive | MEKK2mut-MEK5 inactive | MEKK3 confirm inactive
O=C1N=C(N2C=CC(=C3C=CNC=C3)C=C2)/C(=C/N=NC(=O)c2ccccc2O)S1	none (no result: ABCG2 inh, ABCB1 block)
O=S(=O)(Nc1nc2ccccc2nc1Nc1ccc(N2CCOCC2)cc1)c1cc(Cl)ccc1Cl	MEKK3 PB1 HTS 150.0 | MEKK2wt confirm inactive | MEKK2mut-MEK5 inactive | MEKK3 confirm inactive
COC(=O)CSc1nnc2cc(C)c3ccccc3n12	MEKK2wt PB1 HTS 41[inhibitor], MEKK3 PB1 HTS 46[inhibitor] (no result: ABCG2 inh, ABCB1 block) | MEKK2wt confirm inactive | MEKK2mut-MEK5 inactive | MEKK3 confirm inactive
COc1cc(NC(=O)c2cc(C)nc3ccccc23)cc(OC)c1OC	MEKK3 PB1 HTS 142.0 | MEKK2wt confirm inactive | MEKK2mut-MEK5 inactive | MEKK3 confirm inactive
COc1ccc(CCNC(=O)CN(c2ccc(OC)c(OC)c2)S(C)(=O)=O)cc1OC	MEKK3 PB1 HTS 122 | MEKK2wt confirm inactive | MEKK2mut-MEK5 inactive | MEKK3 confirm inactive
CN(C)C/C=C/C(O)(c1ccccc1)c1ccccc1	none (no result: ABCG2 inh, ABCB1 block)
O=C(N/N=C/C=C/c1ccccc1[N+](=O)[O-])c1cc(-c2cccnc2)nc2ccccc12	MEKK3 PB1 HTS 65.0[inhibitor] | MEKK2wt confirm inactive | MEKK2mut-MEK5 inactive | MEKK3 confirm inactive
O=C(Nc1ccccc1-c1ccccc1)c1cccc(C(F)(F)F)c1	none
Cn1cccc1/C=C(\C#N)C(N)=S	none (no result: ABCG2 inh, ABCB1 block)
CN(CCO)c1cc(N2CCC3(CC2)OCCO3)c2nonc2c1[N+](=O)[O-]	MEKK3 PB1 HTS 74.0[inhibitor] | MEKK2wt confirm inactive | MEKK2mut-MEK5 inactive | MEKK3 confirm inactive
CC(C(=O)c1ccc(-c2ccccc2)cc1)[n+]1cccc(NC(=O)c2ccccc2)c1 (configuration not stated)	MEKK2wt PB1 HTS 224.0, MEKK2 mut-MEK5 62.0 (no result: ABCG2 inh, ABCB1 block) | MEKK2wt confirm inactive | MEKK2mut-MEK5 inactive | MEKK3 confirm inactive
COc1ccc(Cc2c(O)nc(SCC(=O)N3CCOCC3)[nH]c2=O)cc1	none (no result: ABCG2 inh, ABCB1 block)
O=C(/C=C/c1ccccc1)NC1CCS(=O)(=O)C1 (configuration not stated)	MEKK3 PB1 HTS 72.0[inhibitor] | MEKK2wt confirm inactive | MEKK2mut-MEK5 inactive | MEKK3 confirm inactive
COc1ccccc1N(CC(=O)NCC1CCCO1)C(=O)CNS(=O)(=O)c1ccc(Cl)cc1 (configuration not stated)	MEKK3 PB1 HTS 128 (no result: ABCG2 inh, ABCB1 block) | MEKK2wt confirm inactive | MEKK2mut-MEK5 inactive | MEKK3 confirm inactive
Cc1cc([N+](=O)[O-])ccc1N1C(=O)c2ccc(C(=O)Nc3ccccc3C(=O)O)cc2C1=O	none (no result: ABCG2 inh, ABCB1 block)
S=C(NCc1ccccc1Cl)Nc1ccccc1Cl	none
CCOc1ccc(Oc2c(/C=N/NC(=O)C3CC3)c(C)nn2-c2ccccc2)cc1	MEKK3 PB1 HTS 131.0 | MEKK2wt confirm inactive | MEKK2mut-MEK5 inactive | MEKK3 confirm inactive
O=C(O)c1ccccc1C(=O)Nc1ccccc1	none
Cc1ccc(S(=O)(=O)N2CCOCC2)cc1NC(=O)COC(=O)C1COc2ccccc2O1 (configuration not stated)	MEKK3 PB1 HTS 144 | MEKK2wt confirm inactive | MEKK2mut-MEK5 inactive | MEKK3 confirm inactive
CC1=CC(C)(C)N2C(=O)C3(N=C(N)NC(Nc4ccccc4)=N3)c3cc(C)cc1c32 (configuration not stated)	MEKK2wt PB1 HTS 154, MEKK2 mut-MEK5 33 | MEKK2wt confirm inactive | MEKK2mut-MEK5 inactive | MEKK3 confirm inactive
CCC(c1nnnn1CCOC)N1CCN(Cc2ccccc2OC)CC1 (configuration not stated)	MEKK2 mut-MEK5 25.0 | MEKK2wt confirm inactive | MEKK2mut-MEK5 inactive | MEKK3 confirm inactive
CO/N=C(\c1nonc1N)N1CCN(c2ccc([N+](=O)[O-])cc2Cl)CC1	none
Cc1ccc(N(CN2C(=O)NC(C)(C)C2=O)CN2C(=O)NC(C)(C)C2=O)cc1	MEKK2wt PB1 HTS 2.0[inhibitor], MEKK3 PB1 HTS 2.0[inhibitor] | MEKK2wt confirm inactive | MEKK2mut-MEK5 inactive | MEKK3 confirm inactive
CCOc1cc(CNCc2ccccc2)ccc1OCc1ccc(Cl)cc1	MEKK2wt PB1 HTS 160.0 (no result: ABCG2 inh, ABCB1 block) | MEKK2wt confirm inactive | MEKK2mut-MEK5 inactive | MEKK3 confirm inactive
CNC[C@H](NC[C@@H](NCCCc1ccccc1)c1ccccc1)[C@H](C)O	none (no result: ABCG2 inh, ABCB1 block)
O=C(COC(=O)COc1ccc(Cl)cc1Cl)Nc1cccnc1Cl	MEKK3 PB1 HTS 137 | MEKK2wt confirm inactive | MEKK2mut-MEK5 inactive | MEKK3 confirm inactive
Cc1[nH]c(C)c(S(=O)(=O)NCCc2ccccc2)c1C(=O)N1CCCCC1	none (no result: ABCG2 inh, ABCB1 block)
CCN(CC)S(=O)(=O)c1cccc(NC(=O)Nc2cccc(C(F)(F)F)c2)c1	MEKK2wt PB1 HTS 219.0 | MEKK2wt confirm inactive | MEKK2mut-MEK5 inactive | MEKK3 confirm inactive
COc1ccc(OC)c(S(=O)(=O)CC(O)COc2ccccc2Cl)c1 (configuration not stated)	none (no result: ABCG2 inh, ABCB1 block)
Cc1oc2ccc(NS(=O)(=O)c3ccccc3)cc2c1C(=O)Nc1ccccc1	MEKK3 PB1 HTS 129.0 | MEKK2wt confirm inactive | MEKK2mut-MEK5 inactive | MEKK3 confirm inactive
O=C(CC12CC3CC(CC(Br)(C3)C1)C2)NC1CCCC1	none (no result: ABCG2 inh, ABCB1 block)
Cc1ccc(C(=O)NCC(=O)OC(C)C(=O)Nc2ccc(N(C)C)cc2)s1 (configuration not stated)	MEKK3 PB1 HTS 49.0[inhibitor] | MEKK2wt confirm inactive | MEKK2mut-MEK5 inactive | MEKK3 confirm inactive
Cc1ccc2nc(NC(=O)c3ccc(NS(=O)(=O)c4cccs4)cc3)sc2c1	MEKK3 PB1 HTS 136 | MEKK2wt confirm inactive | MEKK2mut-MEK5 inactive | MEKK3 confirm inactive
CCS(=O)(=O)N1CCN=C1SCc1ccc(F)cc1	none (no result: ABCG2 inh, ABCB1 block)
CC(=O)OCC1=C(C(=O)O)N2C(=O)C(NC(=O)c3ccc(F)cc3)C2SC1 (configuration not stated)	MEKK3 PB1 HTS 139 | MEKK2wt confirm inactive | MEKK2mut-MEK5 inactive | MEKK3 confirm inactive
CCCCCc1ccc(OCCOCCn2c[n+](C)c3ccccc32)c(CCCCC)c1	MEKK2wt PB1 HTS 232.0 | MEKK2wt confirm inactive | MEKK2mut-MEK5 inactive | MEKK3 confirm inactive
O=C(c1ccco1)N1N=C(c2cccs2)CC1c1ccccc1O (configuration not stated)	none (no result: ABCG2 inh, ABCB1 block)
